Results: ChEMBL document CHEMBL2010648, “Discovery of novel anti-inflammatory drug-like compounds by aligning in silico and in vivo screening: the nitroindazolinone chemotype” (Eur J Med Chem, 2011)

Columns and labels:
Danio rerio [1] = species: Danio rerio; experiment: Antiinflammatory activity in transgenic zebrafish larvae harboring Fli-1 gene assessed as LPS-stimulated leukocyte migration to injury zone of tail transected larvae at 30 uM after 20 to 22 hrs by microscopy; type: functional
Procedure, shortened: (§1)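 Transgenic fli-1:EGFP zebrafish were reared in E3 at 28 °C, with PTU added at 20 hpf. Compounds were dissolved in DMSO and diluted in Danieau's, with final DMSO ≤1%. Ten 4-dpf larvae per group were pretreated for 1 h, anaesthetised with tricaine and tail-transected. They were then incubated with compound plus LPS for 20–22 h, fixed in 4% PFA and stained with Leucognost. Leukocyte migration to the tail tip was scored microscopically as relative leukocyte migration. Run in triplicate.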

Danio rerio [2] = species: Danio rerio; experiment: Antiinflammatory activity in transgenic zebrafish larvae harboring Fli-1 gene assessed as LPS-stimulated leukocyte migration to injury zone of tail transected larvae at 3 uM after 20 to 22 hrs by microscopy; type: functional; procedure, shortened: as §1
Mus musculus [3] = species: Mus musculus; experiment: Inhibition of MPO activity in TPA-induced Swiss mouse ear tissue homogenates after 3 mins relative to control; type: functional, organism-based; parameters: concentration or dose not given beside the values
Procedure, shortened: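 Ear tissue was homogenised at 0 °C in 80 mM phosphate buffer with 0.5% HTAB, then centrifuged at 10300g for 20 min at 4 °C. Supernatant, in triplicate, was mixed with phosphate buffer (pH 5.4) and H2O2. The reaction was started with TMB in 8% DMF, run 3 min at 37 °C and stopped with NaOAc/HOAc pH 3.0. A630 was read, and inhibition % was calculated versus the vehicle group.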

Danio rerio [4] = species: Danio rerio; experiment: Toxicity in transgenic zebrafish larvae harboring Fli-1 gene assessed as maximum tolerated dosage after 24 hrs; type: organism-based; settings: in vivo
Procedure, shortened: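 Fertilized eggs of the fli-1:EGFP line reared in E3 embryo medium at 28 °C, with PTU added at 20 hpf to block pigmentation. Compounds were dissolved in DMSO and diluted in Danieau's 0.3X, final DMSO ≤1%. Larvae at 4 dpf, 5 per well, were exposed for 24 h to 10, 30 and 100 (highest) concentrations and checked by light microscopy at 5 dpf. MTC is the highest concentration giving no death or toxicity signs.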

Mus musculus [5] = experiment: Antiinflammatory activity against TPA-induced ear edema in Swiss mouse assessed as inhibition of increase in ear weight at 0.5 mg/ear administered topically measured after 4 hrs relative to control; type: functional
Procedure, shortened: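 Female Swiss mice (25–30 g, groups of six) received TPA in acetone topically on the right ear, with the left ear as control. Compound in acetone was applied at the same time. After 4 h, 6 mm punches from both ears were weighed. Oedema was taken as the weight difference between ears, and inhibition % was calculated versus the vehicle group. Mean ± SEM, Dunnett's test.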

Danio rerio [6] = species: Danio rerio; experiment: Antiinflammatory activity in transgenic zebrafish larvae harboring Fli-1 gene assessed as LPS-stimulated leukocyte migration to injury zone of tail transected larvae at 10 uM after 20 to 22 hrs by microscopy; type: functional; procedure, shortened: as §1
Danio rerio [7] = species: Danio rerio; experiment: Antiinflammatory activity in transgenic zebrafish larvae harboring Fli-1 gene assessed as LPS-stimulated leukocyte migration to injury zone of tail transected larvae at 1 uM after 20 to 22 hrs by microscopy; type: functional; procedure, shortened: as §1
J774 [8] = experiment: Cytotoxicity against mouse J774 cells at 64 uM after 24 hrs by MTT assay; type: functional
Procedure, shortened: (§2)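 J774 macrophages in RPMI-1640 with 20% heat-inactivated FCS were seeded at 70,000 cells/well and allowed to attach for 24 h at 37 °C. They were exposed to compounds for 24 h (final DMSO ≤0.2%), then given MTT 0.4 mg/mL for 60 min; formazan was dissolved in DMSO and read at OD595. %Cytotoxicity was calculated against growth controls, corrected for compound-in-medium blanks. Each concentration was tested three times, in duplicate assays.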

J774 [9] = experiment: Cytotoxicity against mouse J774 cells at 256 uM after 24 hrs by MTT assay; type: functional; procedure, shortened: as §2
J774 [10] = experiment: Cytotoxicity against mouse J774 cells at 128 uM after 24 hrs by MTT assay; type: functional; procedure, shortened: as §2
J774 [11] = experiment: Cytotoxicity against mouse J774 cells at 10 ug/mL after 24 hrs by MTT assay; type: functional; procedure, shortened: as §2
J774 [12] = experiment: Cytotoxicity against mouse J774 cells at 1 ug/mL after 24 hrs by MTT assay; type: functional; procedure, shortened: as §2
J774 [13] = experiment: Cytotoxicity against mouse J774 cells at 100 ug/mL after 24 hrs by MTT assay; type: functional; procedure, shortened: as §2
Danio rerio [14] = species: Danio rerio; experiment: Antiinflammatory activity in transgenic zebrafish larvae harboring Fli-1 gene assessed as LPS-stimulated leukocyte migration to injury zone of tail transected larvae at 0.3 uM after 20 to 22 hrs by microscopy; type: functional; procedure, shortened: as §1
Danio rerio [15] = species: Danio rerio; experiment: Antiinflammatory activity in transgenic zebrafish larvae harboring Fli-1 gene assessed as LPS-stimulated leukocyte migration to injury zone of tail transected larvae at 100 uM after 20 to 22 hrs by microscopy; type: functional; procedure, shortened: as §1
Danio rerio [16] = species: Danio rerio; experiment: Toxicity to transgenic zebrafish larvae harboring Fli-1 gene at 100 uM after 24 hrs; settings: in vivo

| SMILES | Ratio (Danio rerio [1]) | Ratio (Danio rerio [2]) | MTD (Danio rerio [4]) [µM] | Ratio (Danio rerio [6]) | Ratio (Danio rerio [7]) | other results |
| --- | --- | --- | --- | --- | --- | --- |
| O=c1[nH]n(Cc2ccccc2F)c2ccccc12 | 0.17 | 0.46 | 30 | 0.25 |  | inhibition (Mus musculus [3]): -3%; inhibition (INH) (Mus musculus [5]): 32% |
| O=c1[nH]n(Cc2cccc(Cn3[nH]c(=O)c4cc([N+](=O)[O-])ccc43)c2)c2ccc([N+](=O)[O-])cc12 |  | 0.8 | 10 | 0.64 | 0.87 |  |
| CCCCCn1c2ccc([N+](=O)[O-])cc2c(=O)n1Cc1ccccc1 |  | 0.67 | 10 | 0.27 | 0.68 | Activity (J774 [8]): 54.14%; Activity (J774 [9]): 80.99%; inhibition (Mus musculus [3]): 46%; Activity (J774 [10]): 71.75%; inhibition (INH) (Mus musculus [5]): 92% |
| Cn1c2ccc([N+](=O)[O-])cc2c(=O)n1Cc1ccccc1 | 0.27 | 0.67 | 30 | 0.63 |  | Activity (J774 [11]): 21%; Activity (J774 [12]): 11.5%; inhibition (Mus musculus [3]): 67%; Activity (J774 [13]): 57.5%; inhibition (INH) (Mus musculus [5]): 104% |
| COc1nn(Cc2ccccc2-c2ccccc2Cn2nc(OC)c3cc([N+](=O)[O-])ccc32)c2ccc([N+](=O)[O-])cc12 |  | 0.87 | 10 | 0.69 | 0.84 |  |
| O=C1Nc2cc([N+](=O)[O-])ccc2N2Cc3ccccc3CC12 (stereo not given) |  | 0.71 | 10 | 0.77 | 0.75 |  |
| O=c1[nH]n(Cc2ccccc2OCc2ccccc2)c2ccc([N+](=O)[O-])cc12 |  | 0.76 | 10 | 0.84 | 0.94 |  |
| O=c1[nH]n(Cc2ccccc2-c2ccccc2Cn2[nH]c(=O)c3cc([N+](=O)[O-])ccc32)c2ccc([N+](=O)[O-])cc12 |  | 0.92 | 10 | 0.85 | 0.72 |  |
| O=c1c2cc([N+](=O)[O-])ccc2n(Cc2ccccc2)n1Cc1ccccc1 |  | 0.65 | 10 | 0.35 | 0.58 | Activity (J774 [8]): 9.77%; Activity (J774 [9]): 57.87%; inhibition (Mus musculus [3]): 36%; Activity (J774 [10]): 64%; inhibition (INH) (Mus musculus [5]): 80% |
| COc1ccc2c(c1)c(CC(=O)O)c(C)n2C(=O)c1ccc(Cl)cc1 [INDOMETHACIN] | 0.38 | 0.5 | > 100 | 0.48 | 0.54 | Ratio (Danio rerio [14]): 0.57; inhibition (Mus musculus [3]): 61%; Ratio (Danio rerio [15]): 0.28; inhibition (INH) (Mus musculus [5]): 97% |
| O=c1[nH]n(Cc2ccccc2CCl)c2ccc([N+](=O)[O-])cc12 |  | 0.78 | 10 | 0.33 | 0.83 |  |
| O=c1c2cc([N+](=O)[O-])ccc2[nH]n1Cc1ccccc1 | 0.65 |  | > 100 | 0.81 |  | Ratio (Danio rerio [15]): 0.39 |
| O=c1c2cc([N+](=O)[O-])ccc2n2n1Cc1ccccc1C2 |  | 0.54 | 10 | 0.29 | 0.56 |  |
| O=c1[nH]n(Cc2ccccc2)c2ccc([N+](=O)[O-])cc12 |  | 0.67 | 10 | 0.46 | 0.88 |  |
| O=c1c2cccnc2n2n1Cc1ccccc1C2 | 0.52 | 0.89 | 30 | 0.8 |  |  |
| O=c1[nH]n(Cc2ccccn2)c2ccc([N+](=O)[O-])cc12 | 0.74 |  | > 100 | 0.83 |  | Ratio (Danio rerio [15]): 0.59 |
| O=c1[nH]n(Cc2ccccc2Cl)c2ccc([N+](=O)[O-])cc12 | 0.26 | 0.78 | 30 | 0.22 |  |  |

| SMILES | Ratio (Danio rerio [1]) | Ratio (Danio rerio [2]) | MTD (Danio rerio [4]) [µM] | Ratio (Danio rerio [6]) | Ratio (Danio rerio [7]) | other results |
| --- | --- | --- | --- | --- | --- | --- |
| O=[N+]([O-])c1ccc2c(c1)c(OCc1ccccc1)nn2Cc1ccccc1 |  | 0.75 | 10 | 0.73 | 0.94 |  |
| O=c1[nH]n(Cc2ccccc2O)c2ccc([N+](=O)[O-])cc12 | 0.61 |  | > 100 | 0.86 |  | Ratio (Danio rerio [15]): 0.27 |
| O=c1[nH]n(Cc2ccccc2F)c2ccc([N+](=O)[O-])cc12 |  | 0.84 | 10 | 0.3 | 0.91 |  |
| CCOCc1ccccc1CCN1CC(=O)Nc2cc([N+](=O)[O-])ccc21 |  | 0.62 | 10 | 0.48 | 0.59 |  |
| O=[N+]([O-])c1ccc2c(c1)CC([O-])=N[N+]21CCCCC1 | 0.89 |  | > 100 | 0.86 |  | Ratio (Danio rerio [15]): 0.81 |
| O=c1c2cc([N+](=O)[O-])ccc2[nH]n1Cc1ccccn1 | 0.62 |  | > 100 | 0.94 |  | Ratio (Danio rerio [15]): 0.66 |
| O=C1C2=Cc3ccccc3CCN2c2ccccc21 |  | 0.24 | 3 |  | 0.4 | Activity (Danio rerio [16]): Toxic; Activity (J774 [11]): 9.4%; Ratio (Danio rerio [14]): 0.64; Activity (J774 [12]): 3.4%; inhibition (Mus musculus [3]): 56%; Activity (J774 [13]): 73.1%; inhibition (INH) (Mus musculus [5]): 73% |
| Cn1c(=O)c2cc([N+](=O)[O-])ccc2n1Cc1ccccc1 | 0.26 | 0.6 | 30 | 0.46 |  | Activity (J774 [11]): 43.9%; Activity (J774 [12]): 32.8%; inhibition (Mus musculus [3]): 56%; Activity (J774 [13]): 58.4%; inhibition (INH) (Mus musculus [5]): 97% |
| O=C(Cc1cc([N+](=O)[O-])ccc1F)NN1Cc2ccccc2C1 | 0.87 |  | > 100 | 0.89 |  | Ratio (Danio rerio [15]): 0.5 |
| O=[N+]([O-])c1ccc2[nH]nc(OCc3ccccc3Cl)c2c1 |  | 0.65 | 10 | 0.41 | 0.62 | Activity (J774 [11]): 9.4%; Activity (J774 [12]): 4.4%; inhibition (Mus musculus [3]): 63%; Activity (J774 [13]): 96.4%; inhibition (INH) (Mus musculus [5]): 91% |
| O=C(NN1Cc2ccccc2C1)c1cc([N+](=O)[O-])ccc1Cl | 0.93 |  | > 100 | 0.93 |  | Ratio (Danio rerio [15]): 0.7 |
| CN(C)CCCOc1nn(Cc2ccccc2F)c2ccc([N+](=O)[O-])cc12 | 0.97 | 0.74 | 30 | 0.89 |  |  |
| CCCn1c2ccc([N+](=O)[O-])cc2c(=O)n1Cc1ccccc1 | 0.16 | 0.89 | 30 | 0.86 |  |  |
| COc1nn(Cc2ccccc2F)c2ccc([N+](=O)[O-])cc12 | 0.87 | 0.86 | 30 | 0.92 |  |  |
| O=C(NCc1cc([N+](=O)[O-])ccc1N1CCc2ccccc2C1)NCc1cc([N+](=O)[O-])ccc1N1CCc2ccccc2C1 |  | 0.82 | 10 | 0.81 | 0.85 |  |
| COc1ccc(Cn2[nH]c(=O)c3cc([N+](=O)[O-])ccc32)cc1 |  | 0.87 | 10 | 0.8 | 0.87 |  |
